# Hits are enriched below; roughly 4.6% of the tested compounds scored in any of these assays.
# TAAR1 agonist: human TAAR1 agonists, primary screen, Fluo-8 calcium fluorescence, CHO RD-HGA16 cells; Trace amine-associated receptor 1 (Homo sapiens), Q96RJ0; vehicle wells 0%, saturating PEA agonist 100%; activation, % at 3 µM; actives 0.99% (n = 360,000); AID 624467, 2012;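 active = activation above the mean activation of all test compounds in the run plus 3 SD, cut at about 38% in these data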
# Target sequence (Q96RJ0 whole entry, looked up): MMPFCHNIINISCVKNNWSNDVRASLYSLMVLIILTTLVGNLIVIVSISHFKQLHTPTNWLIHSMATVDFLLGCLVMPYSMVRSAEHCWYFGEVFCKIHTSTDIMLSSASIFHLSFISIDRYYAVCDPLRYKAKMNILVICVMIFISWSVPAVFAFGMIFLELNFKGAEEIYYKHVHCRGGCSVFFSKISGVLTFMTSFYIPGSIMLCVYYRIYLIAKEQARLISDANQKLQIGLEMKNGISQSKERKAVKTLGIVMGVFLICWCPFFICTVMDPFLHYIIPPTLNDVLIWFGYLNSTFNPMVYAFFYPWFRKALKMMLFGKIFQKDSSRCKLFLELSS
#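 Assay system – CHO-derived RD-HGA16 cells with stable Gα16 and human TAAR1 · Compound dosing – one-point dosing at 3 µM (nominal) · Incubation – 17-24 h seeding, 75 min 37 °C dye, 30 min RT · Measured by – kinetic Fluo-8 calcium fluorescence · Control set – DMSO vehicle as 0%, PEA at EC100 as 100% · Repeats – single well for each compound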
# OX1R antag-1: OX1R (HCRTR1) antagonists, primary screen, fluorescence, CHO/OX1R cells, Fluo-8 calcium, orexin A; actives 0.43% (n = 330,000); Orexin/Hypocretin receptor type 1 (Homo sapiens), O43613; inhibition, % at 5 µM; AID 434989, 2010; Fluo-8 calcium fluorescence;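 active = inhibition above its plate's threshold, mean inhibition of all tested compounds on the plate plus 3 SD, cut at about 37% in these data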;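 note: 0% = orexin A challenge wells and 100% = SB-334867-A antagonist wells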
# TAAR1 antagonist: human TAAR1 antagonists, primary screen, Fluo-8 calcium fluorescence, CHO RD-HGA16 cells. Trace amine-associated receptor 1 (Homo sapiens), Q96RJ0. antagonist. inhibition, % at 3 µM. actives 1.5% (n = 360,000). AID 624466, 2012;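 active = inhibition above a per-plate cutoff, the mean inhibition of test compounds on that plate plus 3 SD, cut at about 49% in these data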;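 note: 0% = DMSO plus EC80 beta-PEA response and 100% = DMSO alone without agonist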
#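 Test system: RD-HGA16 CHO cells with stable hTAAR1 and Gα16 / Probe or stimulus: EC80 β-phenethylamine stimulus / Times: seeding 17-24 h prior, 75-min 37 °C, 30-min RT dye loading / Detection: Fluo-8 calcium-sensitive fluorescence / Read-out basis: % inhibition scaled between DMSO and EC80 PEA controls / Repeats: singlicate, one well per test compound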
# OX1R antag-2: antagonists of human orexin 1 receptor (OX1R). OX1R-expressing cells, FRET antagonist read-out. inhibition, % at 6.6 µM. actives 1.8% (n = 330,000); in the data active = inhibition mostly above about 38%, no sharp cut-off; inactive = mostly below about 40%;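 note: 0% = agonist challenge alone and 100% = reference antagonist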
# CHO parental Ca: ATP-evoked calcium signal inhibitors, parental CHO, primary screen, counter-screen for OX1R antagonist project, cell-based, fluorescence, Fluo-8 calcium dye. AID 463079, 2010. actives 0.63% (n = 330,000). inhibition, % at 5.6 µM. parental CHO-K1, ATP-induced calcium, Fluo-8 fluorescence;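 active = inhibition above that plate's mean sample inhibition plus 3 SD, cut at about 26% in these data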;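 note: 0% = ATP-challenged DMSO wells and 100% = DMSO wells without ATP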
#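 Assay system – parental CHO cells · Reagent – ATP stimulus · Detection – intracellular calcium via Fluo-8 no-wash fluorescent dye · Evaluation – percent inhibition of ATP-evoked calcium rise, normalized to controls · Controls – ATP wells versus no-ATP DMSO wells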
# GPR7 antag: GPR7 receptor antagonists, primary screen, cell-based, fluorescence, single concentration; Neuropeptides B/W receptor type 1 (Homo sapiens), P48145; GPR7-expressing cells, fluorescence antagonist assay; inhibition, % at 4.4 µM; actives 1.1% (n = 290,000); AID 1861, 2009; in the data active = inhibition above about 16%, passing the limit was not always enough;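 note: cells stimulated with the agonist NPW; 0% = agonist with vehicle and 100% = vehicle without agonist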
# Target sequence (P48145 whole entry, looked up): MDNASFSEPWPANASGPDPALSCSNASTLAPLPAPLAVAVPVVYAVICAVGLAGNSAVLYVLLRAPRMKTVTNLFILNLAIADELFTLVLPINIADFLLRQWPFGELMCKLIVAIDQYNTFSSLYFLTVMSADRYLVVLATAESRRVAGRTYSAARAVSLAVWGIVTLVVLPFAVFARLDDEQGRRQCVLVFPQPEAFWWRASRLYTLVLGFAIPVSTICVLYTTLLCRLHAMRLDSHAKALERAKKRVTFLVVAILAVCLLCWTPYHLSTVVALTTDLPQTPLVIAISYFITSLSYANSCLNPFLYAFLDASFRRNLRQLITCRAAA
# * hit, by the source's call; . = no result shown.
SMILES,TAAR1 agonist,OX1R antag-1,TAAR1 antagonist,OX1R antag-2,CHO parental Ca,GPR7 antag
Cc1cc2c(c(C)c1Cl)C(c1ccc3c(c1)OCO3)CC(=O)O2 (stereo unspecified),6,6,38,14,9,.
O=C(Nc1ccc(/C=C/c2nc3ccccc3o2)cc1)c1c(F)cccc1F,9,-26,53*,36,-20,9
O=C1C=C(Nc2cccc3cccnc23)c2ccccc2C1=O,-1,-10,-8,64*,-8,-11
O=C(c1ccoc1)N1CCC2(CCCN(Cc3ccc(F)c(F)c3)C2)C1 (stereo unspecified),0,.,-39,.,.,-4
COc1cccc(/C=N/Nc2snc(SC)c2C#N)c1,42*,4,18,67*,-7,-4
Cc1ccc([C@H]2C[C@H](O)[C@@H](n3cc(-c4ccc(F)cc4)nn3)CN2C(=O)c2cccs2)cc1,4,.,42,.,.,.
CCOC(=O)[C@]12CCCC=C1N(Cc1ccc3c(c1)OCO3)C(=O)[C@H](CC(=O)NCc1ccc(C)o1)C2,1,.,-3,.,.,.
Cc1cccc(-n2c(C)cc(/C=C3\C(=N)N4N=C(CC(C)C)SC4=NC3=O)c2C)c1,2,-2,9,12,-15,-2
COc1cccc(-c2cc(C(=O)Nc3ccc(N(C)C(C)=O)cc3)c3cc(Br)ccc3n2)c1,8,-16,60*,13,-12,.
COc1ccc(O)c(C(=O)c2cc(C(=O)NCCc3ccccc3)c(=O)n(CCc3ccccc3)c2)c1,2,-4,51*,37,-1,-12
CN(C)c1ccc(/C=C2\CCC/C(=C\c3ccccc3)C2=O)cc1,19,37,18,24,51*,-1
CCc1ccc(-n2cccc2/C=C2/C(=N)N3C(=NC2=O)SN=C3S(C)(=O)=O)cc1,1,-1,57*,66*,-3,1
Cc1nn(CC(=O)Nc2ccccc2)c(=O)c2ccccc12,9,-15,-13,18,-5,-9
NC(=O)COc1ccc(-n2cnnn2)cc1,1,-12,-8,20,-5,-4
O=C(CN1CCN(c2ccccc2O)CC1)Nc1ccccc1C(=O)NCCc1ccccc1,18,-10,61*,19,-15,.
CC(OC(=O)c1cc(-c2cccnc2)nc2ccccc12)C(=O)Nc1ccc2ccccc2c1 (stereo unspecified),9,-22,51*,20,-25,-3
COc1ccc(C2OC(=O)CC2C(=O)NCc2ccccc2Cl)cc1OC (stereo unspecified),1,-22,-22,15,-13,0
CCOC(=O)c1cnc(-c2ccccc2)nc1Oc1ccc(Cl)c(Cl)c1,10,-7,1,7,-4,19*
CC(=O)N1CCOc2ccc(S(=O)(=O)Nc3ccc(Cl)cn3)cc21,0,-2,-3,2,-11,-11
CCCCCCCn1c(=O)c(C(=O)OC)c(N)c2ccccc21,22,41*,14,60,58*,-5
CCOC(=O)c1sc(NC(=O)c2cc(-c3ccc(C)cc3)nc3ccccc23)c(C#N)c1C,10,-17,5,6,-6,-12
O=C(Nc1ccccc1C(F)(F)F)c1cc(-c2cccc(O)c2)on1,7,3,16,9,51*,-11
Cc1ccc(/C=C2\SC(N3CCCCC3)=NC2=O)cc1,1,-11,-18,16,-14,-7
O=C(NCCc1cccs1)C12CN(Cc3ccccc3)CC1C(c1cccc([N+](=O)[O-])c1)=NO2 (stereo unspecified),40*,-10,0,13,-6,1
O=C1c2cccc3c(N4CCCCC4)ccc(c23)C(=O)N1c1ccc(Cl)cn1,.,.,.,.,.,-3
SMILES,TAAR1 agonist,OX1R antag-1,TAAR1 antagonist,OX1R antag-2,CHO parental Ca,GPR7 antag
CC(=O)c1sc(N/N=C\c2ccccc2O)nc1C,42*,-7,16,51*,5,-7
CCC(CC)CN1CCC(CN2CCNC(=O)C2=O)CC1,2,.,0,.,.,.
O=C(NCc1ccco1)C(c1ccccc1)N(C(=O)Cc1cccs1)c1ccccc1F (stereo unspecified),10,-24,58*,38,-15,2
CCCOc1ccc(C2Nc3cccc4cccc(c34)N2)cc1,-1,-4,5,10,1,-10
Cc1c(C)c2cc(Cl)c(OC(C)C(=O)NCCN3CCOCC3)cc2oc1=O (stereo unspecified),6,-19,5,18,-16,-22
CCN(CC)c1nc(N)c([N+](=O)[O-])c(NCCO)n1,0,-4,-1,13,-11,-7
CSc1ncccc1C(=O)Nc1ccc(F)c(F)c1F,7,-14,6,5,-7,15*
COc1ccccc1C(=O)Oc1ccc(C(C)(C)C)cc1,12,-10,39,3,41*,-5
CN1CCN(c2nc3c(c(=O)[nH]c(=O)n3C)n2CC(N)=O)CC1,7,10,-15,10,14,-2
C/C(=N\OCC(=O)Nc1ccc(F)c(F)c1F)c1cc2ccccc2o1,-1,-1,3,65*,-15,2
COc1ccc(Cc2nnc(SCC(=O)NC(C)c3ccccc3)o2)cc1 (stereo unspecified),4,-29,-4,11,-14,-1
CCOc1ccc(CCNC(=O)CS(=O)Cc2nc(-c3ccc(OC)cc3)oc2C)cc1OCC (stereo unspecified),-1,3,-1,50*,-24,-17
O=C1C2C3C=CC(C4CC34)C2C(=O)N1/N=C/c1ccc(-c2ccc(Cl)cc2[N+](=O)[O-])o1 (stereo unspecified),12,-9,52*,24,-4,-9
Cc1ccc2nc(N(CCCN(C)C)C(=O)COc3ccc(Cl)cc3)sc2c1,45*,-12,10,1,-2,-7
Cc1cc(C(F)F)n2ncc(C(=O)NCc3ccccc3)c2n1,-1,-2,2,7,-2,-7
Oc1c(Br)cc(Br)cc1CNc1cccc2cccnc12,4,5,-5,29*,-9,-6
CCOc1ccccc1N1CCN(C(=O)c2cc(S(=O)(=O)N3CCCCC3)ccc2C)CC1,28,-16,55*,-4,-23,.
O=C(CN1CCN(c2ccc(F)cc2)CC1)Nc1ccccc1C(=O)NCCc1ccccc1,18,-24,43,9,-24,.

# Source: PubChem BioAssay (The Scripps Research Institute Molecular Screening Center)
